According to ChEMBL document CHEMBL1126660, “Nonpeptide angiotensin II antagonists: N-phenyl-1H-pyrrole derivatives are angiotensin II receptor antagonists” (J Med Chem, 1993):

Experiments:
Oryctolagus cuniculus [1] = species on record: Oryctolagus cuniculus; experiment: Compound was evaluated for antagonism of angiotensin II induced contraction of rabbit aorta rings.; format: functional; settings: read-out: pA2 (converted)
Procedure, shortened: (§1)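 Paired rabbit aortic rings: control ring given increasing AII concentrations at 30-min intervals; second ring given AII with antagonist added 5 min beforehand. Responses expressed as % of control ring maximal contraction; pD2 for AII from concentration-response curves, pA2 by Schild analysis.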

[2] = target: T1, Type-2 angiotensin II receptor (Rattus norvegicus, UniProt P35351); experiment: Activity against low affinity Angiotensin II receptor, type 2 was measured from the ability to inhibit [125I]angiotensin II binding to rat uterine membrane
T1 sequence (P35351 whole entry): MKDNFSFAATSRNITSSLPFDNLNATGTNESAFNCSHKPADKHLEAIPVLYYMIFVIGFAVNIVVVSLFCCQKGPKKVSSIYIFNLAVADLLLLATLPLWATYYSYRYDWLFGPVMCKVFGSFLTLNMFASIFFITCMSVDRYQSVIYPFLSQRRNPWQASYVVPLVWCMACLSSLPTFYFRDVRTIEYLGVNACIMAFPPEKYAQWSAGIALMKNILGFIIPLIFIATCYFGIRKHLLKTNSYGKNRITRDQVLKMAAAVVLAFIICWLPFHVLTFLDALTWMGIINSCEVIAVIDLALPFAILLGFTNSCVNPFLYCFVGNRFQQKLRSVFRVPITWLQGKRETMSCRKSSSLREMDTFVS

[3] = target: T2, Type-1 angiotensin II receptor B (Rattus norvegicus, UniProt P29089); experiment: Activity against high affinity Angiotensin II receptor, type 1 was measured from the ability to inhibit [125I]angiotensin II binding to rat uterine membrane.
T2 sequence (P29089 whole entry): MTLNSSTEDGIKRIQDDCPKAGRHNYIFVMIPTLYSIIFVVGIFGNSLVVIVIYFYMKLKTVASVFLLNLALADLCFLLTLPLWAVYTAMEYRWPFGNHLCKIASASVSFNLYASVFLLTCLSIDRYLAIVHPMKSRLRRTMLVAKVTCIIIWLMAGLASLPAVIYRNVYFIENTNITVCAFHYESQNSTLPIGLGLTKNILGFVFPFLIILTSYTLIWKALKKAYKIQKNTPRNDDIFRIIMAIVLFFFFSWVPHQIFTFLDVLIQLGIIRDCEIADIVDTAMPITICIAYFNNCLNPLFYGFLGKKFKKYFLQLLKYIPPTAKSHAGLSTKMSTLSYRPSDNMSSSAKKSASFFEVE

Oryctolagus cuniculus [4] = species on record: Oryctolagus cuniculus; experiment: Evaluated for antagonism of angiotensin II induced contraction of rabbit aorta rings; format: functional; settings: read-out: pA2 (converted); procedure, shortened: as §1

**Q.** For `CCCCc1nc(Cl)c(CO)n1Cc1ccc(-n2cccc2C(=O)O)cc1`, which Kb (Oryctolagus cuniculus [1]) is on record?
**A.** The Kb was 1260 nM.

**Q.** How did the IC50 [2] turn out when `CCCCc1nc(CCCC)n(Cc2ccc(-n3ccc(-c4nnn[nH]4)c3)cc2)n1` was run?
**A.** Its IC50 is 220 µM.

**Q.** `CCCCc1nc(Cl)c(CO)n1Cc1ccc(-c2ccccc2C(=O)O)cc1` was tested. Which IC50 [3] did it give?
**A.** Its IC50 is 170 nM.

**Q.** And the IC50 [2]?
**A.** Its IC50 is 3.3 µM.

**Q.** For `CCCCc1nc(CCCC)n(Cc2ccc(-n3c(Cl)cc(Cl)c3-c3nnn[nH]3)cc2)n1`, which IC50 [3] is on record?
**A.** Its IC50 is 52 nM.

**Q.** And the IC50 [2]?
**A.** Its IC50 is 810 µM.

**Q.** And the Kb (Oryctolagus cuniculus [4])?
**A.** The Kb was 20 nM.

**Q.** How did the IC50 [3] turn out when `CCCCc1nc(CCCC)n(Cc2ccc(-c3ccccc3-c3nnn[nH]3)cc2)n1` was run?
**A.** Its IC50 is 6.5 nM.

**Q.** How did the Kb (Oryctolagus cuniculus [1]) turn out when `CCCCc1nc(Cl)c(CO)n1Cc1ccc(-c2ccccc2-c2nnn[nH]2)cc1` [LOSARTAN] was run?
**A.** The Kb was 7.94 nM.
